Reference: ChEMBL document CHEMBL5357049, “Discovery of new dibenzodiazepine derivatives as antibacterials against intracellular bacteria” (RSC Med Chem, 2024)
Active and inactive are the calls of the source. The rule behind the calls is not given here.

What was measured:
[1] = test system: Salmonella typhimurium; experiment: Antibacterial activity against Salmonella typhimurium ATCC14028 infected in mouse RAW264.7 cells assessed as reduction in intracellular bacterial growth incubated for 24 hrs in presence of gentamicin by CMFDA and DAPI staining based high-content screening method; assay type: functional, organism-based, Salmonella enterica subsp. enterica serovar Typhimurium; conditions: Salmonella enterica, ATCC14028, RAW264.7, 24 h
Procedure, shortened: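 RAW264.7 seeded at 10^4 cells/well for 20 h, then infected at MOI 50 with RFP-expressing ATCC14028 (subcultured 2 h, OD600 0.6 ≈ 1.5×10^8 CFU/mL). After 1 h infection: 100 µg/mL gentamicin 1 h, then compound with 20 µg/mL gentamicin for 24 h. Stained with 2.5 µM CMFDA, fixed in 3.7% formaldehyde, DAPI nuclei; nuclei and intracellular bacteria counted by imaging, 10× objective.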

[2] = Cytotoxicity against mouse RAW264.7 cells assessed as reduction in cell viability incubated for 24 hrs by MTT assay; assay type: toxicity, cell-based
Procedure, shortened: (§1)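 Cells seeded at 10^5 cells/mL, grown 20 h at 37°C, 5% CO2, then exposed to compound for 24 h. Medium replaced with 0.5 mg/mL MTT for 1 h, formazan dissolved in DMSO, absorbance read at 570 nm; CC50 calculated. HT-29 and HCT-116 kept in McCoy's 5A with 10% FBS, THP-1 in RPMI 1640 with 10% FBS, others in DMEM with 10% FBS.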

[3] = Selectivity ratio of CC50 for cytotoxicity against mouse RAW264.7 cells to EC50 for antibacterial activity against Salmonella typhimurium ATCC14028 infected in mouse RAW264.7 cells; assay type: toxicity, cell-based; conditions: read-out: Ratio CC50/EC50
[4] = test system: Salmonella typhimurium; experiment: Antibacterial activity against Salmonella typhimurium ATCC14028 infected in mouse RAW264.7 cells assessed as reduction in intracellular bacterial growth incubated for 24 hrs in presence of gentamicin by CFU assay; assay type: functional, organism-based, Salmonella enterica subsp. enterica serovar Typhimurium; conditions: Salmonella enterica, ATCC14028, RAW264.7, 24 h
Procedure, shortened: (§2)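 RAW264.7 cells in DMEM + 10% FBS, seeded at 3×10^5 per well for 20 h. Bacteria were grown in LB for 16–18 h, subcultured 1:100 for 2 h, and brought to OD600 0.6 in PBS. After 1 h infection, cells got 100 µg/mL gentamicin for 1 h, then compound for 24 h with 20 µg/mL gentamicin.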

[5] = Cytotoxicity against mouse RAW264.7 cells assessed as reduction in cell viability incubated for 24 hrs by CMFDA and DAPI staining based high-content screening method; assay type: toxicity
[6] = test system: RAW264.7; experiment: Cytotoxicity against mouse RAW264.7 cells assessed as reduction in cell viability at 60 uM incubated for 24 hrs by MTT assay; assay type: toxicity, cell-based; conditions: raw264.7, 24 h
[7] = test system: Salmonella typhimurium; experiment: Antibacterial activity against Salmonella typhimurium ATCC14028 assessed as reduction in bacterial growth upto 64 uM incubated for 24 hrs by SpectraMax microplate reader analysis; assay type: functional, organism-based; conditions: Salmonella enterica subsp. enterica serovar Typhimurium
Procedure, shortened: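 Overnight LB culture inoculated at 5×10^5 CFU/mL final into CAMHB or into DMEM with 10% FBS. Exposed to a range of concentrations at 37°C; growth followed by absorbance at 600 nm at set times over 24 h.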

[8] = target: D(2) dopamine receptor (Homo sapiens) (UniProt P14416); experiment: Displacement of [3H]-labelled spiperone human recombinant D2 receptor expressed in CHO cells at 0.1 to 1 uM incubated for 2 hrs; assay type: cell-based; conditions: dose 0.1-1 µM
Procedure, shortened: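 Contract radioligand binding: 20 µg human recombinant D2R from CHO cells incubated with [3H]spiperone, then compound added; pH 7.4 Tris-HCl, 2 h at 25°C.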

[9] = test system: THP-1; experiment: Cytotoxicity against macrophage-like human THP-1 cells assessed as reduction in cell viability incubated for 24 hrs in presence of gentamicin by MTT assay; assay type: functional
Procedure, shortened: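 THP-1 differentiated to macrophages with 100 ng/mL PMA for 72 h, then seeded at 10^5 cells/mL and grown 20 h. Compound added for 24 h; 0.5 mg/mL MTT for 1 h, formazan dissolved in DMSO, absorbance at 570 nm; CC50 calculated.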

[10] = test system: THP-1; experiment: Cytotoxicity against monocytic human THP-1 cells assessed as reduction in cell viability incubated for 24 hrs in presence of gentamicin by MTT assay; assay type: functional; procedure, shortened: as §1
[11] = test system: HT-29; experiment: Cytotoxicity against human HT-29 cells assessed as reduction in cell viability incubated for 24 hrs in presence of gentamicin by MTT assay; assay type: functional; procedure, shortened: as §1
[12] = test system: HCT-116; experiment: Cytotoxicity against human HCT-116 cells assessed as reduction in cell viability incubated for 24 hrs in presence of gentamicin by MTT assay; assay type: functional; procedure, shortened: as §1
[13] = Cytotoxicity against human Intestine 407 cells assessed as reduction in cell viability incubated for 24 hrs in presence of gentamicin by MTT assay; assay type: functional; procedure, shortened: as §1
[14] = test system: J774.1; experiment: Cytotoxicity against mouse J774.1 cells assessed as reduction in cell viability incubated for 24 hrs in presence of gentamicin by MTT assay; assay type: functional; procedure, shortened: as §1
[15] = test system: Salmonella typhimurium; experiment: Antibacterial activity against Salmonella typhimurium ATCC14028 infected in mouse J774.1 cells assessed as reduction in intracellular bacterial growth incubated for 24 hrs in presence of gentamicin by CFU assay; assay type: functional, organism-based, Salmonella enterica subsp. enterica serovar Typhimurium; conditions: Salmonella enterica, ATCC14028, J774.1, 24 h
Procedure, shortened: (§3)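 Host cells: HCT-116 and HT-29 in McCoy's 5A + 10% FBS; INT-407 and J774.1 in DMEM + 10% FBS. Bacteria were LB-grown, subcultured 2 h, and set to OD600 0.6. After 1 h infection, cells got 100 µg/mL gentamicin for 1 h, then compound for 24 h with 20 µg/mL gentamicin. Lysis was 0.1% Triton X-100, then plating and overnight colony counts; EC50 calculated.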

[16] = test system: Salmonella typhimurium; experiment: Antibacterial activity against Salmonella typhimurium ATCC14028 infected in macrophage-like human THP-1 cells assessed as reduction in intracellular bacterial growth incubated for 24 hrs in presence of gentamicin by CFU assay; assay type: functional, organism-based, Salmonella enterica subsp. enterica serovar Typhimurium; conditions: Salmonella enterica, ATCC14028, THP-1, 24 h
Procedure, shortened: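 THP-1 cells in RPMI 1640 + 10% FBS, differentiated with 100 ng/mL PMA for 72 h. Cells were infected 1 h with LB-grown bacteria adjusted to OD600 0.6, given 100 µg/mL gentamicin for 1 h, then compound for 24 h in 20 µg/mL gentamicin.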

[17] = test system: Salmonella typhimurium; experiment: Antibacterial activity against Salmonella typhimurium ATCC14028 infected in monocytic human THP-1 cells assessed as reduction in intracellular bacterial growth incubated for 24 hrs in presence of gentamicin by CFU assay; assay type: functional, organism-based, Salmonella enterica subsp. enterica serovar Typhimurium; conditions: Salmonella enterica, ATCC14028, THP-1, 24 h
Procedure, shortened: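 Undifferentiated THP-1 cells in RPMI 1640 + 10% FBS. Cells were infected 1 h with LB-grown bacteria at OD600 0.6, given 100 µg/mL gentamicin for 1 h, then compound for 24 h with 20 µg/mL gentamicin.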

[18] = test system: Salmonella typhimurium; experiment: Antibacterial activity against Salmonella typhimurium ATCC14028 infected in human HT-29 cells assessed as reduction in intracellular bacterial growth incubated for 24 hrs in presence of gentamicin by CFU assay; assay type: functional, organism-based, Salmonella enterica subsp. enterica serovar Typhimurium; conditions: Salmonella enterica, ATCC14028, HT-29, 24 h; procedure, shortened: as §3
[19] = test system: Salmonella typhimurium; experiment: Antibacterial activity against Salmonella typhimurium ATCC14028 infected in human HCT-116 cells assessed as reduction in intracellular bacterial growth incubated for 24 hrs in presence of gentamicin by CFU assay; assay type: functional, organism-based, Salmonella enterica subsp. enterica serovar Typhimurium; conditions: Salmonella enterica, ATCC14028, HCT-116, 24 h; procedure, shortened: as §3
[20] = test system: Salmonella typhimurium; experiment: Antibacterial activity against Salmonella typhimurium ATCC14028 infected in human Intestine 407 cells assessed as reduction in intracellular bacterial growth incubated for 24 hrs in presence of gentamicin by CFU assay; assay type: functional, organism-based, Salmonella enterica subsp. enterica serovar Typhimurium; conditions: Salmonella enterica, ATCC14028, Intestine 407, 24 h; procedure, shortened: as §3
[21] = test system: Salmonella typhimurium; experiment: Antibacterial activity against ACSSuT-resistant Salmonella typhimurium NL10 infected in mouse RAW264.7 cells assessed as reduction in intracellular bacterial growth incubated for 24 hrs in presence of gentamicin by CFU assay; assay type: functional, organism-based, Salmonella enterica subsp. enterica serovar Typhimurium; conditions: Salmonella enterica, NL10, RAW264.7, 24 h; procedure, shortened: as §2
[22] = test system: Listeria monocytogenes; experiment: Antibacterial activity against Listeria monocytogenes infected in mouse RAW264.7 cells assessed as reduction in intracellular bacterial growth incubated for 24 hrs in presence of gentamicin by CFU assay; assay type: functional, organism-based; conditions: RAW264.7, 24 h
Procedure, shortened: (§4)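 Clinical isolate grown overnight (16-18 h) in BHI at 37°C with shaking, subcultured 1:100 for 2 h, pelleted, resuspended in PBS to OD600 0.6. RAW264.7 infected for 1 h, then 100 µg/mL gentamicin 1 h, then compound in medium with 20 µg/mL gentamicin for 24 h. Cells lysed in 0.1% Triton X-100, lysates serially diluted and plated, colonies counted after overnight growth; EC50 calculated.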

[23] = test system: Yersinia enterocolitica; experiment: Antibacterial activity against Yersinia enterocolitica infected in mouse RAW264.7 cells assessed as reduction in intracellular bacterial growth incubated for 24 hrs in presence of gentamicin by CFU assay; assay type: functional, organism-based; conditions: RAW264.7, 24 h; procedure, shortened: as §4
[24] = test system: Salmonella Typhi; experiment: Antibacterial activity against Salmonella Typhi Ty2 infected in mouse RAW264.7 cells assessed as reduction in intracellular bacterial growth incubated for 24 hrs in presence of gentamicin by CFU assay; conditions: Salmonella enterica, Ty2, RAW264.7, 24 h
[25] = test system: Salmonella typhimurium; experiment: Antibacterial activity against Salmonella typhimurium CGC18 infected in mouse RAW264.7 cells assessed as reduction in intracellular bacterial growth incubated for 24 hrs in presence of gentamicin by CFU assay; conditions: Salmonella enterica, CGC18, RAW264.7, 24 h

D(2) dopamine receptor (Homo sapiens), sequence (P14416 whole entry): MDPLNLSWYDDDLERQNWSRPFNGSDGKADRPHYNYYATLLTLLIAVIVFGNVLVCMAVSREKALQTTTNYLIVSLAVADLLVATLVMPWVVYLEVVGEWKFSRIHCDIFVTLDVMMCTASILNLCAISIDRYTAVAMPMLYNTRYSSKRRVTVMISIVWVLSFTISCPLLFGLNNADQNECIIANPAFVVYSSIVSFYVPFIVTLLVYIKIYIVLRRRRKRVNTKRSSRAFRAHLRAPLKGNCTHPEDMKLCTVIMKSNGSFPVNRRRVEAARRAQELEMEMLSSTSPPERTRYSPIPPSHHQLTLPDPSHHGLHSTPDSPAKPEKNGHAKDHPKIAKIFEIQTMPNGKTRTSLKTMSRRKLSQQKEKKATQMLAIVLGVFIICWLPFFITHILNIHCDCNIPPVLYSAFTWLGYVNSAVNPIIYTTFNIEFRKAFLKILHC

Cc1cc2c(s1)Nc1ccccc1N=C2NCCCN1CCCC1
EC50 [1]: 1.14 µM | CC50 at 24 h [2]: 76.8 µM | selectivity ratio [3]: 67.3

Clc1ccc2c(c1)C(NCCN1CCNCC1)=Nc1ccccc1O2
EC50 [1]: 0.3 µM | CC50 at 24 h [2]: 22.5 µM | selectivity ratio [3]: 75

Cc1cc2c(s1)Nc1ccccc1N=C2NCCN(C)C
EC50 [1]: 1.48 µM | CC50 at 24 h [2]: 126 µM | selectivity ratio [3]: 85.3

c1ccc2c(c1)N=C(NCCCN1CCCC1)c1ccccc1N2
EC50 [1]: 0.4 µM | CC50 at 24 h [2]: 109 µM | selectivity ratio [3]: 272 | EC50 [4]: 0.38 µM | CC50 at 24 h [5]: 92.5 µM | Activity [6]: Non-Toxic | Activity [7]: inactive | Activity [8]: inactive | CC50 [9]: 134 µM | CC50 [10]: 153 µM | CC50 [11]: > 180 µM | CC50 [12]: > 180 µM | CC50 [13]: > 180 µM | CC50 [14]: 86.8 µM | EC50 [15]: 0.42 µM | EC50 [16]: 0.52 µM | EC50 [17]: 1.02 µM | EC50 [18]: 5.97 µM | EC50 [19]: 2.85 µM | EC50 [20]: 2.49 µM | EC50 [21]: 2.28 µM | EC50 [22]: 0.6 µM | EC50 [23]: 0.93 µM | EC50 [24]: 0.55 µM | EC50 [25]: 1.27 µM

Cc1cc2c(s1)Nc1ccccc1N=C2N1CCN(C)CC1 [OLANZAPINE]
EC50 [1]: 5.4 µM | CC50 at 24 h [2]: 198 µM | selectivity ratio [3]: 36.7

CN(C)CCNC1=Nc2ccccc2Nc2ccccc21
EC50 [1]: 15.2 µM | CC50 at 24 h [2]: 299 µM | selectivity ratio [3]: 19.7

c1ccc2c(c1)N=C(NCCN1CCNCC1)c1ccccc1N2
EC50 [1]: > 30 µM | CC50 at 24 h [2]: 128 µM

Cc1cc2c(s1)Nc1ccccc1N=C2NCCN1CCNCC1
EC50 [1]: 4.17 µM | CC50 at 24 h [2]: 103 µM | selectivity ratio [3]: 24.6

O=C(O)c1cn(C2CC2)c2cc(N3CCNCC3)c(F)cc2c1=O [CIPROFLOXACIN]
EC50 [1]: 0.06 µM

CN1CCN(C2=Nc3ccccc3Oc3ccc(Cl)cc32)CC1 [LOXAPINE]
EC50 [1]: 5.77 µM | CC50 at 24 h [2]: 110 µM | selectivity ratio [3]: 19.1

Clc1ccc2c(c1)C(NCCN1CCNCC1)=Nc1cccnc1N2
EC50 [1]: 8.82 µM | CC50 at 24 h [2]: 123 µM | selectivity ratio [3]: 13.9

CN(C)CCNC1=Nc2cccnc2Nc2ccc(Cl)cc21
EC50 [1]: 6.09 µM | CC50 at 24 h [2]: 159 µM | selectivity ratio [3]: 26.1

c1ccc2c(c1)N=C(NCCN1CCCCC1)c1ccccc1N2
EC50 [1]: 3.7 µM | CC50 at 24 h [2]: 110 µM | selectivity ratio [3]: 29.8

Cc1cc2c(s1)Nc1ccccc1N=C2NCCN1CCCCC1
EC50 [1]: 2.36 µM | CC50 at 24 h [2]: 38.9 µM | selectivity ratio [3]: 16.5

Clc1ccc2c(c1)C(NCCN1CCCCC1)=Nc1cccnc1N2
EC50 [1]: 5.67 µM | CC50 at 24 h [2]: 61.9 µM | selectivity ratio [3]: 10.9

Clc1ccc2c(c1)C(NCCCN1CCCC1)=Nc1cccnc1N2
EC50 [1]: 4.24 µM | CC50 at 24 h [2]: 101 µM | selectivity ratio [3]: 23.8
